One data set concerns Mus musculus. Put plainly: Antidepressant activity in ip dosed mouse assessed as prevention of reserpine-induced ptosis. It is filed as functional. Summed up:
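Mice dosed ip with test compound; reserpine given to induce ptosis (adapted Petersen et al. method). The percentage of mice with ptosis prevented was recorded. ED50 (mg/kg) derived by the Finney method.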

Data set [1] can be described thus: Acute toxicity in ip dosed albino mouse assessed as mortality measured for 5 days. Format: organism-based. Particulars: in vivo. A digest of the protocol: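 Graded intraperitoneal doses, five animals per group; approximate LD50 estimated from mortality recorded over the 5 days after dosing.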
A further data set relates to Rattus norvegicus. Put plainly: Antidepressant activity in ip dosed rat assessed as prevention of tetrabenazine-induced ptosis. Format: functional. A digest of the protocol:
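Rats dosed ip; tetrabenazine used to induce ptosis (modified Giurgea et al. method). ED50 (mg/kg) derived by the Finney method from prevention of ptosis.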

Each structure is given as a SMILES string. A value given as a limit tells only on which side of the number the result lay.

In the case of `CCn1c2c(c3cc(Cl)ccc31)CCCC2(C)CCN(C)C.Cl` (centres undefined), the ED50 in the data set with Mus musculus came to 0.19 mg/kg.
As for `CN(C)CCC1CCCc2c1n(C)c1ccccc21.Cl` (centres undefined), the LD50 at 120 h in data set [1] amounted to 125 mg/kg. In addition, in the data set on Mus musculus, the ED50 was found to be 5 mg/kg.
`CCn1c2c(c3ccccc31)CCCC2(C)CCNC.Cl` (centres undefined): in data set [1], the LD50 at 120 h was 125 mg/kg. In addition, the ED50 in the data set on Mus musculus came to 1.6 mg/kg.
For `Br.CCn1c2c(c3ccccc31)CCCC2(CC)CCN(C)C` (centres undefined) the same measures were 175 mg/kg and 0.7 mg/kg.
`CCn1c2c(c3ccccc31)CCCC2(C)CCN(C)C.Cl` (centres undefined): the LD50 at 120 h in data set [1] amounted to 125 mg/kg. In addition, the ED50 in the data set on Mus musculus was 0.12 mg/kg; in the data set with Rattus norvegicus, 3.3 mg/kg.
Take `CN(C)CCC=C1c2ccccc2CCc2ccccc21` [AMITRIPTYLINE]: the LD50 at 120 h in data set [1] amounted to 94 mg/kg. Besides, the ED50 with Mus musculus amounted to 4.7 mg/kg; in the data set with Rattus norvegicus it was 37 mg/kg.
For `CN(C)CCCN1c2ccccc2CCc2ccccc21` [IMIPRAMINE], the ED50 came out at 6 mg/kg in the data set on Mus musculus and 22.6 mg/kg in the data set on Rattus norvegicus.
On to `CN(C)CCC1(C)CCCc2c1n(C)c1ccccc21.Cl` (centres undefined), for which the LD50 at 120 h in data set [1] stood at 125 mg/kg. For the same compound, in the data set on Mus musculus, the ED50 stood at 0.8 mg/kg.
Take `CN(C)CC1CCCc2c1[nH]c1ccc(Cl)cc21` (centres undefined): in the data set with Mus musculus, the ED50 is above 30 mg/kg.
With `CCc1cccc2c3c(n(CC)c12)C(C)(CCN(C)C)CCC3.O=C(O)/C=C/C(=O)O` (centres undefined), in the data set with Mus musculus, the ED50 was found to be 19 mg/kg.
Consider `Br.CCn1c2c(c3ccccc31)CCC2(C)CCN(C)C` (centres undefined), for which, in the data set with Mus musculus, the ED50 was 0.75 mg/kg.
With `CCn1c2c(c3ccccc31)CCCCC2(C)CCN(C)C.Cl` (centres undefined), in data set [1], the LD50 at 120 h worked out at 85 mg/kg. In addition, the ED50 in the data set on Mus musculus is 0.27 mg/kg.
In the case of `CCCn1c2c(c3ccccc31)CCCC2(C)CCN(C)C.Cl` (centres undefined), the LD50 at 120 h in data set [1] came out at 125 mg/kg. Besides, the ED50 in the data set on Mus musculus worked out at 0.4 mg/kg.

The ED50 is the dose that gives a 50% effect, or the effect in half of the subjects. The term LD50 denotes the dose at which mortality reaches 50%.

The values above are taken from ChEMBL document CHEMBL3272165, “Cycloalkanoindoles. 2. 1-Alkyl-1,2,3,4-tetrahydrocarbazole-1-ethanamines and related compounds. Potential antidepressants” (J Med Chem, 1976).
